# Test results from ChEMBL document CHEMBL4414599, “Selective Phenylimidazole-Based Inhibitors of the Mycobacterium tuberculosis Proteasome” (J Med Chem, 2019).
# What was measured:
# [1] = tested on: human 20S proteasome subunit beta-5c versus Mycobacterium tuberculosis 20S open gate mutant; assay: Selectivity index, ratio of IC50 for human 20S proteasome subunit beta-5c to IC50 for Mycobacterium tuberculosis 20S open gate mutant; format: toxicity; conditions: read-out: Ratio IC50
# [2] = (§1) Inhibition of Mycobacterium tuberculosis 20S open gate mutant using Suc-LLVY-AMC as substrate and measured every 30 secs for 30 mins by microtiter plate assay
# Summary of the method: (§2)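 Mtb20S open-gate form, expressed and purified in-house, 8 nM in the enzyme solution. Buffer: 20 mM HEPES pH 7.5, 0.5 mM EDTA, 0.1 mg/mL BSA. Suc-LLVY-AMC at 100 µM final. Run at 25 °C with a three-fold inhibitor dilution series, DMSO under 0.5% final. Fluorescence 340/460 nm read every 30 s for 30 min. Rates fitted against log inhibitor concentration to give IC50; triplicate wells.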
# [3] = tested on: human 20S proteasome subunit beta-5i versus Mycobacterium tuberculosis 20S open gate mutant; assay: Selectivity index, ratio of IC50 for human 20S proteasome subunit beta-5i to IC50 for Mycobacterium tuberculosis 20S open gate mutant; format: toxicity; conditions: read-out: Ratio IC50
# [4] = tested on: Mycobacterium tuberculosis; assay: as §1; summary of the method: as §2
SMILES,selectivity ratio [1],IC50 [2],selectivity ratio [3],inhibition [4]
Cc1cc(C(=O)N[C@@H](CC(=O)N2CCC[C@@H]2c2ccccc2)C(=O)N[C@@H](C)c2ncc(-c3ccccc3F)[nH]2)no1,> 12500,8 nM,> 12500,–
Cc1cc(C(=O)N[C@@H](CC(=O)N2CCC[C@@H]2c2ccccc2)C(=O)N[C@@H](C)C(=O)NCc2ccc(F)cc2F)no1,> 33300,3 nM,2630,Dose-dependent effect
Cc1cc(C(=O)N[C@@H](CC(=O)N2CCCC[C@@H]2C)C(=O)N[C@@H](C)c2ncc(-c3ccccc3)[nH]2)no1,–,470 nM,–,–
Cc1cc(C(=O)N[C@@H](CC(=O)N2CCC[C@@H]2c2ccccc2)C(=O)N[C@@H](C)C(=O)NCc2c(F)cccc2F)no1,> 14300,7 nM,2870,Dose-dependent effect
Cc1cc(C(=O)N[C@@H](CC(=O)N2CCCC[C@@H]2C)C(=O)N[C@@H](C)C(=O)NCc2ccc(F)cc2F)no1,202,7 nM,3.7,Dose-dependent effect
Cc1cc(C(=O)N[C@@H](CC(=O)N2CCC[C@@H]2c2ccccc2)C(=O)N[C@@H](C)c2ncc(-c3ccc(F)cc3F)[nH]2)no1,> 7700,13 nM,> 7700,–
CC[C@@H]1CCCCN1C(=O)C[C@H](NC(=O)CCC(C)C)C(=O)N[C@@H](C)c1ncc(-c2ccc(F)cc2F)[nH]1,–,30 nM,–,–
COc1ccccc1CNC(=O)[C@H](C)NC(=O)[C@H](CC(=O)N1CCC[C@@H]1c1ccccc1)NC(=O)c1cc(C)on1,> 1500,65 nM,> 1500,Dose-dependent effect
Cc1cc(C(=O)N[C@@H](CC(=O)N2CCC[C@@H]2c2ccccc2)C(=O)N[C@@H](C)c2ncc(-c3ccccc3)[nH]2)no1,> 4000,25 nM,> 4000,–
